# Scp1 inh: Scp-1 phosphatase inhibitors, primary screen, biochemical, colorimetric, uHTS; Recombinant Scp1, phosphopeptide, malachite green phosphate absorbance; inhibition, % at 20 µM; 0.88% of 340,000 active; AID 493091, 2011;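 active = inhibition above about 50% at 20 µM, limit read from the data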;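 also: plate controls were DMSO wells with enzyme for no effect and wells lacking enzyme for full effect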
#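 Test system: SCP-1 catalytic domain; Buffer or medium: Acidic Tris acetate buffer with magnesium and detergent; Also added: Phosphorylated 17-residue peptide substrate; Compound: single 20 µM dose, 1% DMSO; Schedule: enzyme reaction 45 min at room temperature, colour 5 min, stabilisation 30 min; Signal: Phosphate-binding colour reagent, absorbance read at 630 nm.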
# STEP inh: STEP phosphatase inhibitors, primary screen, biochemical, fluorescence intensity, uHTS; Tyrosine-protein phosphatase non-receptor type 5 (Homo sapiens), P54829; 0.25% of 360,000 active; recombinant STEP, OMFP fluorogenic substrate; inhibition, % at 20 µM;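 active = inhibition at 20 µM, scaled per plate between control wells, above about 37%, limit read from the data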;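 also: 0% = DMSO with enzyme and substrate and 100% = substrate only without enzyme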
# Target sequence (P54829 whole entry, looked up): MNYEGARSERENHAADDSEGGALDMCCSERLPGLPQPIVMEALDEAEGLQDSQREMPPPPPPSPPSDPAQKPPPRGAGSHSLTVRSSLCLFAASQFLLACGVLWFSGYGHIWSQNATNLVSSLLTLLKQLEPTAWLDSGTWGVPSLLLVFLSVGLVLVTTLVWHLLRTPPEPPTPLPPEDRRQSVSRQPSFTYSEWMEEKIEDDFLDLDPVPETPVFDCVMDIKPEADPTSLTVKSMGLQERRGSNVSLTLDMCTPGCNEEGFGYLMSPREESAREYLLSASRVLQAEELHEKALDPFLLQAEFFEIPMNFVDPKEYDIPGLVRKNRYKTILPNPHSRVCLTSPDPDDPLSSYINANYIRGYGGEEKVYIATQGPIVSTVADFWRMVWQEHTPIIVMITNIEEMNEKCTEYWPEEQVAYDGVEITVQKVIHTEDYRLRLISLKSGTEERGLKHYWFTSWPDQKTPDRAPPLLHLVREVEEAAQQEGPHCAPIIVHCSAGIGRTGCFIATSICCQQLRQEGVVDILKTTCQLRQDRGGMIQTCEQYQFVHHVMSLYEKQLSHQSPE
#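 Material: STEP (striatal-enriched tyrosine phosphatase) enzyme, cell-free; Compound dosing: 20 µM single dose in 1% DMSO; Technique: fluorescence read at 480 nm ex / 540 nm em; Times: reaction 20 min, ambient temperature; Medium: 50 mM Bis-Tris pH 6.0 with 2.5 mM DTT and 0.005% Tween 20; Also added: OMFP at 25 µM.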
# DSG3 Ab inh: inhibitors of pemphigus antibody binding to DSG3, primary screen, biochemical, bead-based, flow cytometry, scFv-GFP; AID 588358, 2011; Desmoglein-3 (Homo sapiens), P32926; 0.48% of 310,000 active; DSG3-coupled beads, scFv-anti-DSG3-GFP binding; active compounds read low; binding (percent of control), % at 10 µM;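 active = binding more than 3 SD below its plate's average and above zero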;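 also: hits lower antibody fragment binding to DSG3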
# SUMO1-SIM PPI: modulators of SUMO1 protein-protein interactions, primary screen, biochemical, uHTS; Small ubiquitin-related modifier 1 (Homo sapiens), P63165; SUMO1 binding to a labelled peptide, TR-FRET, 1 h; inhibition, % at 20 µM; 0.33% of 360,000 active; AID 602429, 2012; in the data active = inhibition above about 37%
# Target sequence (P63165 whole entry, looked up): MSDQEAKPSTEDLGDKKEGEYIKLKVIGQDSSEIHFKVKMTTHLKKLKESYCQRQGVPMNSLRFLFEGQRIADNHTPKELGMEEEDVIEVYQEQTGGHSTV
# LMPTP block: LMPTP phosphatase inhibitors, primary screen, biochemical, fluorescence intensity, uHTS; Low molecular weight phosphotyrosine protein phosphatase (Homo sapiens), P24666; recombinant LMPTP-A, OMFP fluorogenic substrate; inhibition, % at 20 µM; 0.22% of 360,000 active;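 active = compounds that cut the enzyme signal by at least half of the control window in the single-dose screen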;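 also: plate controls were DMSO wells with enzyme plus substrate for no effect and substrate without enzyme for full effect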
#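 Assay system: LMPTP-A, protein tyrosine phosphatase of low molecular weight / Medium: pH 6.0 Bis-Tris buffer with DTT and Triton X-100 / Schedule: 50 min enzyme reaction at room temperature, protected from light / Measured by: endpoint fluorescence intensity from OMFP dephosphorylation / Read-out basis: % inhibition relative to no-enzyme and uninhibited control wells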
# Scp1 confirm: Scp-1 phosphatase inhibitors, retest, confirmation, biochemical, colorimetric, single concentration | shares compounds with Scp1 inh | recombinant SCP-1 catalytic domain, phosphate release, malachite green absorbance | inhibition, % at 20 µM | 61% of 2,500 active | AID 540281, 2011;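 also: plate controls were DMSO with enzyme for no effect and buffer wells lacking enzyme for full effect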
# MG interference: colorimetric readout interference by compounds, confirmation, artefact control for Scp-1 inhibitor project, biochemical, single concentration; Colorimetric interference counterscreen, malachite green absorbance 630 nm; apparent inhibition (interference), % at 20 µM; AID 540313, 2011; 2,500 tested, under 10 active; shares compounds with Scp1 inh;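 also: compounds added after enzyme reaction finished so only phosphate colour detection is probed; plate controls were DMSO wells with completed Scp-1 reaction for no effect and substrate wells lacking enzyme for full effect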
# Scp1 DSF: Scp-1 binding by thermal shift, confirmation, orthogonal assay for Scp-1 inhibitor project, biophysical, differential scanning fluorimetry. thermal shift relative to vanadate control, % at 40 µM. shares compounds with Scp1 inh. 25% of 1,500 active. Recombinant SCP1, Sypro Orange thermal shift Tm;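 active = substances whose mean melting-temperature shift, as a percentage of the reference inhibitor's shift, reaches about 5.3%, limit read from the data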;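 also: 0% = Tm of DMSO wells and 100% = Tm with sodium orthovanadate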
# The depositor's hits bear a star; · = no result given. In the library only some 1.7% were active in any assay of this set; here they are far more common.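 The calls were made as follows, unless noted: active = inhibition of at least 30% at 20 µM; inactive = the rest.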
SMILES,Scp1 inh,STEP inh,DSG3 Ab inh,SUMO1-SIM PPI,LMPTP block,Scp1 confirm,MG interference,Scp1 DSF
COc1ccc([C@H]2C[C@@H](O)[C@H](n3cc(COC(=O)c4ccccc4)nn3)CN2C(=O)c2cccs2)cc1,·,-1.5,·,1.2,-1.0,·,·,·
COc1ccc(S(=O)(=O)CCC(=O)Nc2c(C)n(C)n(-c3ccccc3)c2=O)cc1,54.7*,-1.1,103.5,2.0,-0.7,-14.7,-17.2,·
C#CCn1c(=NC(=O)c2ccc(Br)s2)sc2cc(NC(C)=O)ccc21,54.0*,18.8,96.7,0.0,5.6,70.4*,-6.5,2.1
COC(=O)[C@]1(Cc2ccccc2)N[C@H](c2ccc(-c3cccc(Cl)c3)cc2)[C@@H]2C(=O)N(C)C(=O)[C@@H]21,-4.4,2.2,92.7,0.9,2.5,·,·,·
CCC(CO)Oc1cc(NC(=O)c2ccc(OC)cc2)c2ncn(C(C)C)c2c1 (stereo not given),2.6,-2.0,102.0,-1.3,2.2,·,·,·
O=C(CCN1C(=O)/C(=C/c2ccc3c(c2)OCO3)SC1=S)Nc1cccc(C(=O)O)c1,69.1*,7.4,119.2,-0.5,3.3,77.7*,-9.0,10.8*
N=C1/C(=C/c2ccc(-c3cccc(C(=O)O)c3)o2)C(=O)N=C2SC(CC(=O)N3CCOCC3)=NN12,79.0*,25.0,104.2,32.8,2.2,58.0*,-12.9,2.4
OCc1cn(-c2ccccc2)nc1-c1ccc(-c2nn(-c3ccccc3)cc2CO)cc1,-9.6,-7.4,·,0.2,0.9,·,·,·
COc1ccc(C(=O)NC2CCCc3ccccc32)cc1[N+](=O)[O-] (stereo not given),-11.7,2.3,99.7,-13.0,-0.3,·,·,·
C=CCN1C(=O)/C(=C2/Sc3ccccc3N2CCCS(=O)(=O)O)SC1=S,86.5*,10.7,99.5,13.2,5.6,63.9*,-19.7,13.2*
CCC(=O)Nc1ccc(C(=O)n2ccc(C)n2)cc1,0.2,-2.0,104.2,-0.3,-0.9,·,·,·
Cc1cnc(C(=O)OCc2nc3ccsc3c(=O)[nH]2)cn1,65.5*,3.0,102.2,19.9,1.8,64.2*,-6.0,11.0*
O=c1oc(-c2cccnc2)nc2ccccc12,-2.0,-2.3,77.3*,3.5,-0.7,·,·,·
Nc1cccc2[nH]c(C(F)(F)F)nc12,-4.2,3.1,87.5,67.7*,-4.0,·,·,·
Cc1cc(=O)[nH]c(SCC(=O)Nc2ccc(S(N)(=O)=O)cc2)n1,51.5*,1.6,107.1,9.0,0.5,47.5*,-18.6,3.7
O=C(CSc1ccsc1[N+](=O)[O-])Nc1cc(F)ccc1F,72.3*,5.0,54.3*,-0.3,21.4,66.0*,-16.4,8.1*
Cc1noc(C)c1NC(=O)Nc1ccc2c(c1)C(=O)N([C@@H](C)CO)C[C@@H](C)[C@@H](CN(C)Cc1ccc3c(c1)OCO3)O2,20.6,1.7,176.3,1.6,-1.2,·,·,·
C=C(C)C(=O)Nc1cccc(C2=NOC3(C2)C[C@@H](C(N)=O)N(C(=O)/C=C/CC)C3)c1 (stereo not given in full),69.0*,7.3,98.6,63.7*,0.2,56.5*,-13.4,-29.0
CCc1nc2c(OCCOc3ccc(F)cc3)cccn2c1N(C)C(=O)CC(C)C,·,3.3,·,-6.7,-0.3,·,·,·
Cc1cccc(-c2noc(CCC(=O)N3CCN(c4cc(C)ccc4C)CC3)n2)c1,3.9,2.0,94.5,2.7,6.4,·,·,·
O=C(COC(=O)C1CC2C=CC1C2)NCc1ccc(F)cc1 (stereo not given),-7.1,1.2,82.8,1.3,-0.6,·,·,·
N#Cc1ccc(OCC(=O)Nc2cccc(S(=O)(=O)NC3=NCCCCC3)c2)cc1,96.8*,-0.5,97.8,5.9,1.1,50.3*,-14.2,-5.5
CSc1ccc(S(=O)(=O)N2CCC(C(=O)NCc3ccco3)CC2)cc1,-7.5,-1.9,103.0,-6.4,0.8,·,·,·
Cc1cc(N2CCN(C(C(=O)NC3CCCC3)c3ccc(F)cc3)CC2)c2ccccc2n1 (stereo not given),·,·,·,-1.0,45.4,·,·,·
O=C(NN1C(=O)/C(=C/C=C/c2ccco2)SC1=S)c1ccccc1O,74.0*,14.0,79.4,76.7*,61.2*,·,·,·
SMILES,Scp1 inh,STEP inh,DSG3 Ab inh,SUMO1-SIM PPI,LMPTP block,Scp1 confirm,MG interference,Scp1 DSF
C[C@@H]1CN([C@H](C)CO)C(=O)c2cc(NS(=O)(=O)c3cn(C)cn3)ccc2O[C@H]1CN(C)C(=O)Nc1ccccc1,81.5*,3.7,101.0,1.5,-1.5,21.9,-13.4,·
COc1ccc(-c2ccc3c(N)c(C(=O)c4cccc(OC)c4)sc3n2)cc1,16.7,10.3,91.2,-3.5,2.4,·,·,·
O=C(COC(=O)/C=C/c1ccco1)Nc1ncc(Cl)cc1Cl,56.7*,10.6,106.9,-7.4,6.5,56.2*,-9.0,-9.6
O=C(O)C1Cc2ccccc2CN1C(=O)COc1ccc(Br)cc1 (stereo not given),53.1*,4.8,100.7,19.9,-1.1,55.0*,-14.0,0.4
O=C(NC(Cc1ccccc1)C(=O)O)/C(=C/c1ccccc1)NC(=O)c1cccc(Br)c1 (stereo not given),10.2,-1.6,103.7,1.8,-1.5,·,·,·
CCOc1ccc(CNC(=O)Cn2nc(C)c3c(C)n(-c4ccc(C)cc4)nc3c2=O)cc1,85.3*,16.1,·,5.4,11.6,62.3*,-13.4,-20.8
Cc1nc(COC(=O)c2cc(O)c3ccccc3c2O)cs1,69.2*,-4.4,85.3,-19.2,0.9,·,·,·
CC(=O)NC(CC(=O)N(Cc1ccccc1)c1ccc(C)cc1)c1ccccc1 (stereo not given),-5.5,-1.0,108.2,2.2,-0.9,·,·,·

# Screening data from PubChem.
